MrgX1 allo act: allosterically activates human MrgX1 receptor signaling; 0.63% of 310,000 active; Q96LB2; MrgX1-HEK293, Fluo-4 calcium flux, FDSS; active compounds read high; B-score at 10 µM;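 active = plate-corrected calcium response at least 3 library SD above typical, normal starting fluorescence, not activating the receptor alone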;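 note: compound read alongside a low EC10 to EC30 dose of BAM8-22 agonist; peak minus trough fluorescence over baseline measured at the second addition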
Target sequence (Q96LB2 whole entry, looked up): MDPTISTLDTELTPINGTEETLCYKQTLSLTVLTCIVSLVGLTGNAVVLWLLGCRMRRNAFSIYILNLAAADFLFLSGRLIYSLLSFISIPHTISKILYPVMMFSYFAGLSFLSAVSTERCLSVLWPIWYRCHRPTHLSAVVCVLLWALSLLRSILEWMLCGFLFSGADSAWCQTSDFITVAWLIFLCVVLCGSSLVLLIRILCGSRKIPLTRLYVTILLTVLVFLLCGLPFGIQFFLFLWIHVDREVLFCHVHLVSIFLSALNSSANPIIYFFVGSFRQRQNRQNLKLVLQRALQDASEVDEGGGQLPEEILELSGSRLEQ
MrgX1 antagonist: blocks BAM8-22 activation of human MrgX1 receptor; AID 588676; MRGX1-HEK293 calcium flux, Fluo-4, BAM8-22 antagonism; active compounds read low; Q96LB2; 1.3% of 310,000 active; B-score at 10 µM;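 active = calcium-response B-score plate-corrected more than 3 library SD below zero, starting fluorescence within 5 deviations, no agonist response on first addition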;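 note: peak minus trough fluorescence over baseline after final BAM8-22 challenge near maximal dose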
RGS4 block: inhibitors of human RGS4. P49798. HEK293 M3R/RGS4 inducible, Fluo-4 calcium flux; active compounds read high; triggered by carbachol at its EC20. B-score at 10 µM. 0.45% of 310,000 active;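 active = B-score, a plate-corrected calcium signal, over three deviations above library mean, with baseline fluorescence within five deviations of library mean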;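 note: RGS4 expression induced by doxycycline in cells with stable M3 receptor; B-score is computed from the integrated fluorescence ratio over baseline after carbachol; higher B-score means a larger calcium signal and so more RGS4 inhibition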
Target sequence (P49798 whole entry, looked up): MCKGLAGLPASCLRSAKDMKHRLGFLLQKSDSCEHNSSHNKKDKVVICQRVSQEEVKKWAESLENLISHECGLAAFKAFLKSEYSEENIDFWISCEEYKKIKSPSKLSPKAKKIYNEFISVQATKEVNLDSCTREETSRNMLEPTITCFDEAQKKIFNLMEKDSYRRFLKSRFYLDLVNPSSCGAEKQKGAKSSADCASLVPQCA
MrgX1 agonist: activates human MrgX1 receptor signaling. Q96LB2. MrgX1-HEK293 cells, Fluo-4 calcium fluorescence, agonist mode; active compounds read high. B-score at 10 µM. 0.44% of 310,000 active;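 active = calcium response B-score plate-corrected fluorescence ratio at least 3 library SD, with starting fluorescence B-score inside 5 SD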
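Material: HEK293 cells stably expressing human MrgX1 receptor | Quantity: 15,000 cells per well | Times: Cells plated overnight, dye loaded 0.5 h 37 °C, 0.5 h room temperature | Measured by: Kinetic Fluo-4 NW fluorescence of intracellular calcium | Control set: Positive and negative controls per plate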
RGS4 act: potentiators or activators of RGS4 | HEK293 M3R/inducible RGS4, carbachol calcium flux Fluo4; active compounds read low | B-score at 10 µM | 0.92% of 310,000 active | AID 463111;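 active = B-score of the integrated calcium signal more than 4 SD below the library mean, with starting fluorescence not abnormally high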;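 note: negative B-score means reduced calcium response which marks RGS4 activation or potentiation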
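Assay system: Inducible-RGS4 HEK293 cells carrying M3 receptor | Schedule: Compound preincubation 20 min at room temperature before agonist | Signal: Kinetic calcium fluorescence imaging with Fluo4-AM dye, 2 µM | Read-out basis: B score from integrated fluorescence ratio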
MrgX1 antag conf: human MrgX1 receptor antagonism, re-confirmation screen | shares compounds with MrgX1 antagonist | MrgX1-HEK293, BAM8-22 calcium flux, Fluo-4; active compounds read low | remaining BAM8-22 calcium response % of control (active compounds read low), % at 10 µM | 19% of 2,300 active;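 active = remaining agonist calcium response no higher than 100% minus 3 SD of agonist-only control wells, with starting fluorescence near control levels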;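 note: agonist BAM8-22 given at a near maximal EC90 to ECmax level; peak minus minimum fluorescence divided by baseline after agonist addition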
HEK293 Ca flux: activity in parental HEK293 cells lacking MrgX1; shares compounds with MrgX1 antagonist; Fluo-4 calcium fluorescence, FDSS; AID 624111; fluorescence ratio F(max-min)/F0 at 10 µM; 2% of 4,000 active;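 active = duplicate-averaged calcium fluorescence ratio at least three times the standard deviation of buffer wells, a nonspecific response in parental cells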
HEK293 Ca counter: activity in parental HEK293 cells without MrgX1 | shares compounds with MrgX1 antagonist | parental HEK293 calcium flux, Fluo-4 fluorescence ratio; active compounds read high | fluorescence ratio F(max-min)/F0 at 10 µM | 0.4% of 4,000 active;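 active = calcium fluorescence ratio, averaged over duplicates, at least 3 SD of the buffer-well ratio, meaning a nonspecific response in receptor-free cells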;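 note: untransfected parental HEK293 lacking MrgX1 used as counterscreen for MrgX1 allosteric activators; fluorescence change taken during the second addition on a kinetic imager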
HEK293 Ca cntr2: activity in parental HEK293 cells lacking MrgX1 receptor; fluorescence ratio F(max-min)/F0 at 10 µM; Fluo-4 calcium fluorescence (FDSS); active compounds read high; 8.7% of 4,000 active; shares compounds with MrgX1 antagonist; AID 624115;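 active = calcium fluorescence ratio at least three times the spread of buffer wells, meaning a non-specific response in parental cells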
* hit, by the source's call; i = inactive; · = no result given. Shown are actives, neighbours in structure and some others; about 3.5% of the full set was active somewhere.

SMILES | MrgX1 allo act | MrgX1 antagonist | RGS4 block | MrgX1 agonist | RGS4 act | MrgX1 antag conf | HEK293 Ca flux | HEK293 Ca counter | HEK293 Ca cntr2
CCc1nc2ccccc2c(C(=O)O)c1C | i | i | i | i | i | · | · | · | ·
O=C(CSc1nnc(-c2ccccc2Cl)o1)N1CCCCC1 | i | -4.86* | i | i | i | i | i | i | i
Cc1ccc(C(=O)Nc2ccncc2)cc1S(=O)(=O)N1CCOCC1 | i | -4.64* | i | i | i | i | i | i | 63.7*
Cc1ccc(S(=O)(=O)N2CCN(C(=O)CNC(=O)c3sc4ccccc4c3Cl)CC2)cc1 | i | i | i | i | i | · | · | · | ·
COc1ccc(CCNC(=O)c2cc3c(=O)n4ccccc4nc3n(C3CCCCC3)c2=N)cc1OC | i | i | i | i | i | · | · | · | ·
CC1=CC(C)(C)NC(=S)N1c1cccc2cc(S(=O)(=O)O)ccc12 | i | i | i | i | i | · | · | · | ·
CCCCCCCCCCOC(=O)Cn1c(COc2ccccc2C)[n+](C)c2ccccc21 | i | -11.8* | i | i | -7.42* | i | i | i | i
Cc1ccc2nc(N(CCCN(C)C)C(=O)c3ccc(S(=O)(=O)N4CCCCCC4)cc3)sc2c1 | i | i | i | i | i | · | · | · | ·
CN(Cc1ccccc1F)Cc1cc(=O)oc2cc(O)c(Cl)cc12 | i | i | i | i | i | · | · | · | ·
c1ccn2c(Cc3nnc4ccccn34)nnc2c1 | i | -5.54* | i | i | i | i | i | i | i
c1ccc(CSc2nnc(-c3cccs3)n2Cc2ccco2)cc1 | i | -5.75* | i | i | i | 82.7%* | i | i | i
NN1C(=O)/C(=C2/Sc3ccccc3N2CCCS(=O)(=O)O)SC1=S | i | i | i | i | i | · | · | · | ·
Oc1ccccc1NCC(O)Cn1ccc2ccccc21 (stereo not given) | i | -5.3* | i | i | i | i | i | i | i
CC(C)CC(COCc1ccc(F)cc1)N1CCN(C(=O)c2cccc(C(F)(F)F)c2)CCC1=O (stereo not given) | i | i | i | i | i | · | · | · | ·
CCc1ccc2c(c1)C(NC(C)=O)C(=O)N2CCN1CCOCC1 (stereo not given) | i | -9.72* | i | i | i | i | i | i | i
COc1ccc(-c2oc(NC(=O)CSc3ncn[nH]3)c(C#N)c2-c2ccc(OC)cc2)cc1 | i | i | i | i | i | · | · | · | ·
Cc1ccc(C(C)C)cc1OCC(=O)Nc1ccc(N2CCCCC2)cc1 | i | i | i | i | i | · | · | · | ·
O=C(NCC1CCCN(Cc2cccc(F)c2)C1)c1cccc2ccccc12 (stereo not given) | i | i | i | i | i | · | · | · | ·
CCOC(=O)c1cnc(-n2nc(C)cc2C)nc1Nc1ccc(OC)cc1 | i | i | i | i | i | · | · | · | ·
O=C1N/C(=C/c2cccs2)C(=O)N1Cc1ccccc1F | i | i | i | i | i | · | · | · | ·
CCOC(=O)N1CCN(S(=O)(=O)c2ccc(C(=O)N(CCCN(C)C)c3nc4ccc(Cl)cc4s3)cc2)CC1 | i | i | i | i | i | · | · | · | ·
CCc1ccc(NC(=O)CCCNC(=O)Cn2cnc3sc(C)c(C)c3c2=O)cc1 | i | i | i | i | i | · | · | · | ·
Cc1ccc(C(C)C)c(OCC(=O)NNC(=O)CC2OC(=O)c3ccccc32)c1 (stereo not given) | i | i | i | i | i | · | · | · | ·
COc1ccc(CSCCNC(=S)Nc2ccccc2)cc1Cl | i | i | i | i | i | · | · | · | ·
CCN(CC)c1ccc(/C=N/N2CCOCC2)c(O)c1 | i | i | i | i | i | · | · | · | ·
SMILES | MrgX1 allo act | MrgX1 antagonist | RGS4 block | MrgX1 agonist | RGS4 act | MrgX1 antag conf | HEK293 Ca flux | HEK293 Ca counter | HEK293 Ca cntr2
CN(C(=O)COC(=O)c1cccc(S(=O)(=O)N2CCCCC2)c1)C1CCS(=O)(=O)C1 (stereo not given) | i | -6.05* | i | i | i | i | i | i | i
O=C(Nc1ccccc1C(=O)O)c1cc(S(=O)(=O)N2CCCCC2)c(Cl)cc1Cl | i | i | i | i | i | · | · | · | ·
Cc1nc2cc3sc(C)nc3cc2s1 | i | i | i | i | i | · | · | · | ·
O=C(NCCO)c1ccc2[nH]c3c(c2c1)CCCC3 | i | -6.46* | i | i | i | i | i | i | i
Cc1ccc(C(=O)NCc2ccco2)cc1S(=O)(=O)N1CCCCC1 | i | -6.7* | i | i | i | i | i | i | i
O=C(CS(=O)(=O)Cc1ccccc1)Nc1nc2c(s1)CCCC2 | i | i | i | i | i | · | · | · | ·
CCCC(=O)Nc1ccccc1N1CCN(C(=O)C(C)C)CC1 | i | -5.16* | i | i | i | i | i | i | i
COc1cc(-c2nnc(-c3ccccc3)o2)cc(OC)c1OC | i | -4.86* | i | i | i | i | i | i | i
CCc1ccc(NC(=O)CCC(=O)N2CCSc3ccccc32)cc1 | i | -5.17* | i | i | i | i | i | i | i
CCn1ncc(Br)c1C(=O)Nc1sc2c(c1C(=O)OC)CCC2 | i | i | i | i | i | · | · | · | ·
Oc1ccc(C[C@@H]2CNCCN2CCc2cc(C(F)(F)F)cc(C(F)(F)F)c2)cc1 | i | i | i | i | i | · | · | · | ·
CN1CCN(Cc2nc3ccccc3c(=O)n2CC#N)CC1 | i | -5.61* | i | i | i | i | i | i | i
Cc1ccc(C(=O)NCc2ccco2)cc1 | i | -5.32* | i | i | i | i | i | i | i
COc1ccccc1NC(=O)NCCN1C(=O)C2C3C=CC(C3)C2C1=O (stereo not given) | i | -7.56* | i | i | i | i | i | i | i
CCCn1c(=N)n(CC(=O)c2cccs2)c2ccccc21 | i | -4.65* | i | i | i | i | i | i | i
CN(CCCOc1ccccc1Br)Cc1ccccc1 | i | -6.01* | i | i | i | i | i | i | i

High-throughput results (PubChem)
